Assay results of several laboratories.
Compare with care: the assays were run in different laboratories.
Target: Calcium/calmodulin-dependent protein kinase type II subunit gamma (CAMK2G, Homo sapiens, UniProt Q13555)

O=C(Nc1cnn(-c2csc(C(=O)NC3COC3)c2)c1)Nc1ccccc1Cl — remaining activity (enzyme activity, inhibitor; 5 µM): 96.4%
CC(C)c1ccc(NC(=O)c2cccs2)c(-c2nc3ccccc3[nH]c2=O)c1 — activity vs control (enzyme activity, inhibitor; 1 µM): 100%
O=C(Nc1cnn(-c2csc(C(=O)NC3COC3)c2)c1)Nc1c(F)cccc1Cl — remaining activity (enzyme activity, inhibitor; 5 µM): 90.1%
CC(C)(C)c1nc2c(s1)c1nc(N)ncc1c1ccc(NS(=O)(=O)c3c(F)cccc3F)c(F)c12 — remaining activity (enzyme activity, inhibitor, radiometric; 1 µM): 118%
COc1ccc2cc(OCC3(C(=O)O)CN(C(=O)c4ccc(F)cc4)C3)ccc2c1 — remaining binding (cell-free assay, competition with immobilised ligand; 1 µM): 100%
CNC(=O)c1cc(Oc2ccc(NC(=O)Nc3ccc(Cl)c(C(F)(F)F)c3)cc2)ccn1 — inhibition (cell-free assay; 10 µM): 78%
CN1CC(Oc2cnc(C#N)cc2-c2ccn3nc(NC(=O)C4CC4)cc3c2)C1 — inhibition (enzyme activity, inhibitor; 1 µM): 10%
CN(C)c1ncnc(-c2ccc3nc(Nc4cc(CN5CCN(C(=O)CC(F)(F)F)CC5)ccn4)[nH]c3c2)c1Cl — remaining binding (cell-free assay, competition with immobilised ligand; 1 µM): 100%
Cc1ccc(NC(=O)c2ccc(C)c(C(F)(F)F)c2)cc1C#Cc1nn(C2CCC(O)CC2)c2ncnc(N)c12 (centres unmarked) — remaining signal (cell-free assay; 10 µM): 90%
Cc1cnc(NC2CCOCC2)nc1-n1cnc(C(=O)NC(CN)c2cc(F)cc(Cl)c2)c1 (centres unmarked) — remaining activity (enzyme activity, inhibitor, radiometric; 1 µM): 88%
O=c1nc(-c2ccccn2)sc2ccccc12 — remaining binding (binding, competition with immobilised ligand; 1 µM): 96%
COc1cc(-c2cc(-c3ccc(N4CCNCC4)cc3)cnc2C)cc(OC)c1OC — inhibition (enzyme activity, inhibitor; 0.1 µM): 1%
C#Cc1cccc(Nc2ncnc3cc(OCCOC)c(OCCOC)cc23)c1 — remaining signal (cell-free assay; 0.5 µM): 115%
CCCOc1ccc(OC)c(F)c1C(=O)c1ccc(C(=O)N[C@@H]2CNC[C@H]2NC(=O)c2ccc3[nH]ncc3c2)cc1 — remaining activity (enzyme activity, inhibitor; 10 µM): 79%
CS(=O)(=O)c1cc(C2(NC(=O)c3cncc4c3cnn4-c3ccc(F)cc3)CC2)ccn1 — remaining binding (cell-free assay, competition with immobilised ligand; 1 µM): 72%
N#CCCc1ccc2c(c1)-c1[nH]c3ccc([N+](=O)[O-])cc3c1CC(=O)N2 — remaining signal (cell-free assay; 0.5 µM): 66%
COc1ccc2c(O[C@@H]3C[C@H]4C(=O)N[C@]5(C(=O)O)CC5/C=C\CCCCC[C@H](NC(=O)OC5CCCC5)C(=O)N4C3)cc(-c3csc(NC(=O)C(C)C)n3)nc2c1C (some centres unmarked) — remaining binding (cell-free assay, competition with immobilised ligand; 1 µM): 100%
Cc1ccc(C(=O)Nc2ccc(CN3CCN(C)CC3)c(C(F)(F)F)c2)cc1C#Cc1cnc2cccnn12 — remaining signal (cell-free assay; 23.5 nM): 98%
CNC(=O)Nc1ccc2c(c1)CC[C@@]21OC(=O)N(CC(=O)N(Cc2ccc(F)cc2)[C@@H](C)C(F)(F)F)C1=O — remaining binding (cell-free assay, competition with immobilised ligand; 1 µM): 76%
CCCS(=O)(=O)Nc1ccc(F)c(C(=O)c2c[nH]c3ncc(-c4ccc(Cl)cc4)cc23)c1F — inhibition (enzyme activity, inhibitor; 1 µM): < 10%
